This note sets out measurements from PubChem BioAssay AID588478 (ICCB-Longwood Screening Facility, Harvard Medical School, 2011).

SMILES strings stand for the structures. Screen size: about 330,000 compounds; about 1,100 (0.33%) were called active. The sample holds actives, similar compounds and a random draw of the others, so the mix is not that of the screen. A number with no mark means an inactive call.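 Rule for the calls: active = mean inhibition over replicate wells above about 20% (limit read from the data); inactive = the rest.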

A word on the inhibition: it is the relative decrease from the control value, in per cent.

Sequence of Ubiquitin carboxyl-terminal hydrolase isozyme L5 (Homo sapiens) (Q9Y5K5 whole entry, looked up): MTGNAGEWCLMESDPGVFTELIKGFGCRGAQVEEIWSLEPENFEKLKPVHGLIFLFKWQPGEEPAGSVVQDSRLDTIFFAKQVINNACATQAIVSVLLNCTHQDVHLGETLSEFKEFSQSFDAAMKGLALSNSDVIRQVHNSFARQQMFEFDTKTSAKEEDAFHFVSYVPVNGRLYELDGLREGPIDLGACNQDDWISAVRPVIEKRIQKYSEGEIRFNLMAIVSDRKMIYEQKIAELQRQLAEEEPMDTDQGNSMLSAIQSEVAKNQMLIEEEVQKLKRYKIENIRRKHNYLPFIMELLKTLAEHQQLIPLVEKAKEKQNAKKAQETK

The assay has as its target Ubiquitin carboxyl-terminal hydrolase isozyme L5 (Homo sapiens) (UniProt Q9Y5K5). In words: proteasome-bound UCH37 DUB activity blockers – biochemical, Ub-AMC cleavage, fluorescence, primary screen (AID 588478).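 Note: 0% = compound-free wells with enzyme and 100% = wells lacking proteasome.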 As to conditions: purified proteasome/UCH37, Ub-AMC cleavage fluorescence; stronger effect = higher value; concentration not given here. The method, boiled down:
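System: Proteasome-associated human UCH37 deubiquitinase; Input: 0.15 nM proteasome in added enzyme buffer; Also added: Ub-AMC substrate from 1 µM stock; Incubation: 30 min compound-proteasome preincubation then 25 min substrate reaction, room temperature; Detection: fluorescence, ex 355 nm, em 460 nm; Read-out: % inhibition of Ub-AMC cleavage fluorescence; Benchmarks: no-proteasome and no-compound wells.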
On to `N#CC(=C(O)CCl)c1nnc2n1CCCCC2`, for which the inhibition is 31.4% (active).

Consider `COc1cc(C=NN(C)C)ccc1OC(=O)c1cccs1`, for which the inhibition is 0.992%.

Take `Cc1cc(C)n2nc(C(=O)NN=Cc3cccc(Cl)c3)nc2n1`: the inhibition was 4.88%.

`CC(=NNC(=O)c1cccc(NN=C(C)c2ccco2)c1)c1ccco1`: the inhibition was 1.7%.

Take `Cc1nnc(NN=Cc2ccccn2)[nH]c1=O`: the inhibition was 1.91%.

Turning to `N#C/C(=C\c1ccc(O)c(O)c1)C(=O)NCc1ccccc1`, the inhibition was 4.82%.

Take `Cc1ccc(C=NN2CCN(Cc3ccccc3)CC2)o1`: the inhibition is 1.82%.

For the molecule `CCCOc1ccc(-c2c(C(=O)NN=Cc3ccccc3)nnn2-c2nonc2N)cc1`, the inhibition was 5.85%.

For the molecule `O=C(NC1CCCC1)C(c1ccco1)N(C(=O)c1ccco1)c1ccc(F)cc1` (configuration not stated), the inhibition was 1.87%.

With `CN(C)c1nc(NN=Cc2c[nH]c3ccccc23)nc(N2CCOCC2)n1`, the inhibition was 5.58%.

Take `Cc1ccc(NC(=O)Nc2cccnc2)cc1`: the inhibition was 0.429%.

Turning to `COc1ccc(C(=O)NCC(=O)NN=Cc2cn[nH]c2-c2ccccc2)cc1`, the inhibition was 1.68%.

Regarding `Cc1nnsc1C(=O)NN=Cc1ccccc1Cl`, the inhibition was 2.87%.

As for `O=[N+]([O-])c1ccc(N(CCO)Cc2ccccc2)c([N+](=O)[O-])c1`, the inhibition was 6.59%.

Take `Cc1cc(Nc2ccc(N3CCOCC3)cc2)c2cccc(C)c2n1`: the inhibition was 9.4%.

As for `COc1cccc(C=NNC(=S)NC2CC3CCC2C3)c1OC` (configuration not stated), the inhibition was 2.43%.

With `Cc1cccc(C=NNC(=O)Cn2nccc2C)n1`, the inhibition was -0.386%.

As for `CCOC(=O)N1CCN(C(=O)C(C)NC(=O)c2ccco2)CC1` (configuration not stated), the inhibition is 1.14%.

For the molecule `Cc1ccc(NC(=O)ON=Cc2ccc(F)cc2)cc1`, the inhibition is 5.21%.

With `O=C(Cc1ccccc1)NNC(=O)C1CCN(c2ncccn2)CC1`, the inhibition was -5.78%.

As for `O=C1C(Cl)=C(N2CCOCC2)C(=O)N1c1ccccc1`, the inhibition is 3.48%.

For `CC(=O)NC1CCCN(O)C(=O)C=C(C)CCOC(=O)C(NC(C)=O)CCCN(O)C(=O)C=C(C)CCOC(=O)C(NC(C)=O)CCCN(O)C(=O)C=C(C)CCOC1=O` (configuration not stated), the inhibition is -0.932%.

As for `CC(C)(C)NN=Cc1cc(Cl)cc([N+](=O)[O-])c1O`, the inhibition was 6.29%.

Take `CCOC(=O)c1cccc(NC(=O)CCn2nnc3ccccc32)c1`: the inhibition was 0.741%.

For the molecule `CSc1cc(C=NO)c(SC)s1`, the inhibition is 3.15%.

On to `O=C(NN=C(c1ccccc1)c1cccnc1)c1ccc(O)cc1`, for which the inhibition is 4.07%.

As for `COc1ccccc1N1CCN(N=C/C=C\c2ccccc2[N+](=O)[O-])CC1`, the inhibition was 7.46%.

In the case of `CC(=NNC(=S)NC(C)C)c1ccc(Cl)s1`, the inhibition was 8.08%.

Take `Cc1nnsc1C(=O)NN=Cc1ccccc1`: the inhibition was -1.09%.

Take `Cc1cccc(-c2cc(C(=O)NN=Cc3cccnc3)c3ccccc3n2)c1`: the inhibition was 1.54%.

As for `Cc1cc(C)n(C(=O)C(C#N)=NNc2cc(Cl)cc(Cl)c2)n1`, the inhibition was 7.62%.

`CC(=NNC(=O)c1nnn(-c2nonc2N)c1CSc1ccc(Cl)cc1)c1ccco1`: the inhibition is 0.0783%.

On to `CCN(CC)C(=O)N(CC)Cc1ccccc1`, for which the inhibition is -0.131%.

With `S=c1[nH]nc(-c2cccc(Cl)c2)n1N=Cc1ccc(-c2ccccc2Br)o1`, the inhibition is 8%.

For `CCOC(=O)c1cccc(NC(=O)CCOc2ccccc2)c1`, the inhibition is 0.512%.

As for `CN=C1C=C/C(=N/N=c2\ccn(O)cc2C)C=C1C`, the inhibition was 23.6% (active).

Take `O=c1ccc2c(-c3ccccc3S(=O)(=O)O)c3ccc(O)c(O)c3oc-2c1O`: the inhibition was 29% (active).

As to `CCOC(=O)c1cc(C(C)=NOC(=O)c2ccc(C(C)(C)C)cc2)on1`, the inhibition was 4.76%.

In the case of `COc1ccc(C(C)=NNc2ccc(C(=O)O)cc2)cc1OC`, the inhibition is 12.1%.

Consider `CC[n+]1cc(C)ccc1/C=C/c1ccc(N(C)C)cc1`, for which the inhibition was 20.6% (active).

On to `C#CCOCCOCCOCCNc1nc(N2CCN(C(=O)[C@H](C(C)C)n3cc(CCO)nn3)CC2)nc(N2CCN(C(=O)[C@H]([C@@H](C)CC)n3cc(CCCN=C(N)N)nn3)CC2)n1`, for which the inhibition was 34.8% (active).

In the case of `CC(Oc1ccc(Cl)cc1)C(=O)NN=Cc1ccsc1` (configuration not stated), the inhibition is 0.279%.

Consider `Cc1cnc(NC(=O)C2CCCC2)s1`, for which the inhibition was 31% (active).

In the case of `CC(OC(=O)c1c(F)cccc1F)C(=O)NCCC1=CCCCC1` (configuration not stated), the inhibition is 29% (active).

For `CCC(C)C(C)=NNC(=O)c1ccc(COc2ccc(Cl)c(C)c2)cc1` (configuration not stated), the inhibition was 1.66%.

Take `Cc1cnc(NC(=O)c2ccccn2)s1`: the inhibition is 2.76%.

As to `Cc1ccc(C=NNC(=O)c2cc([N+](=O)[O-])cc([N+](=O)[O-])c2)o1`, the inhibition was 5.25%.

`CC(C)(C)c1ccc(C=NNC(=S)Nc2cccnc2)cc1`: the inhibition was 2.4%.

As for `CC(C)(C)OC(=O)NCCC(=O)NN=Cc1ccc2nccnc2c1`, the inhibition was 3.74%.

For `Cc1ccc(C=NNC(=O)CSc2nc3ccccc3c(=O)n2-c2ccccc2)s1`, the inhibition was 4.54%.

For the molecule `O=C1c2ccccc2-c2ncnc3c(N4CCOCC4)cc(N4CCOCC4)c1c23`, the inhibition was 17.7%.

As for `CC1CCCN(C(=O)c2ccc3c(c2)C(=O)N(CCC2=CCCCC2)C3=O)C1` (configuration not stated), the inhibition is 39.5% (active).

In the case of `CC(=O)NC(=S)Nc1ccc(NC(=S)NC(=O)c2ccc([N+](=O)[O-])cc2)cc1`, the inhibition is 5.88%.

For `Cc1onc(C(=O)NN)c1C(=O)N1CCN(C(c2ccccc2)c2ccccc2)CC1`, the inhibition is 1.47%.

In the case of `O=C(NN=Cc1ccc(O)cc1)c1csc2ccccc12`, the inhibition is 3.7%.

In the case of `CCN1C(=O)CSC1=NS(=O)(=O)c1ccc(Cl)cc1`, the inhibition is -0.232%.

Regarding `Cc1ccc(S(=O)(=O)N=C2C=C(Sc3ncn[nH]3)C(=O)c3ccccc32)cc1`, the inhibition is 63.7% (active).

`CC(=O)CC(CC(=O)NC1CCCCC1)c1ccccc1` (configuration not stated): the inhibition is 3.65%.

For the molecule `O=C(c1ccc(-n2cnnn2)cc1)N1CCN(C(c2ccccc2)c2ccccc2)CC1`, the inhibition is 26.6% (active).

On to `Cc1cc(N2C(=O)C(=O)/C(=C(/O)c3ccccc3)C2c2cccc(Br)c2)no1` (configuration not stated), for which the inhibition is 21.7% (active).

Regarding `COc1ccc(Cn2nnc3c(=O)[nH]c(C4CCN(C(=O)c5ccccc5Cl)CC4)nc32)cc1`, the inhibition is 35.6% (active).

Consider `N#CCC(=O)NN=Cc1cn(Cc2cccc3ccccc23)c2ccccc12`, for which the inhibition is 1.26%.

Regarding `CCCOc1ccc(/C(O)=C2/C(=O)C(=O)N(CCN(C)C)C2c2ccc(OC)c(OC)c2)cc1` (configuration not stated), the inhibition is 9.6%.

Regarding `Cn1nnnc1SCC(=O)N1CCN(C(c2ccccc2)c2ccccc2)CC1`, the inhibition is 2.55%.

With `C/C(C=NNC(=O)c1ccc2nc[nH]c2c1)=C/c1ccccc1`, the inhibition was 5.71%.

With `COc1ccc2c(c1)c(C(=O)NN=Cc1ccc(Br)cc1)c(C)n2C`, the inhibition was 2.61%.

Turning to `CCSc1nc(C)nc2c1oc1ccccc12`, the inhibition was 22.4% (active).

As to `CC(=NNc1cc(N2CCOCC2)ncn1)c1ccccc1`, the inhibition was 2.94%.

As for `Cc1nn(C)c(C(=O)NN=Cc2cccnc2)c1Cl`, the inhibition is 1.1%.

As for `O=C1Nc2ccc([N+](=O)[O-])cc2C1=Nc1cccc(CO)c1`, the inhibition is 55.8% (active).

On to `O=C(CNC(=O)c1ccncc1)NN=Cc1cccc([N+](=O)[O-])c1`, for which the inhibition is 1.21%.

Take `CC(C)(C)c1cc(=O)n2c(nc3ccccc32)[nH]1`: the inhibition is -27.1%.

For the molecule `CCNC(=S)N=C(N)Nc1nc(C)c2cc(C)ccc2n1`, the inhibition was 6.4%.

As to `Cc1cc(/C=C2/C(=N)N3C(=NC2=O)SN=C3S(C)(=O)=O)c(C)n1-c1ccccc1`, the inhibition is 33.8% (active).

For the molecule `Cc1[nH]c2ccccc2c1/C=C(/C#N)C(=O)NC(C)C`, the inhibition was 11.3%.

With `COC1=C(N2CCOCC2)C(=O)c2ccccc2C1=O`, the inhibition is 33.9% (active).

Take `Cc1nc(NC(=O)C2CCCCC2)sc1C`: the inhibition is 1.92%.

In the case of `Cc1nnc(SCC(=O)N(C(C)C)C(C)C)nc1C`, the inhibition was 32.8% (active).

With `Cc1ccccc1OCC(=O)NN=C1CCOc2c(C)cccc21`, the inhibition is -0.822%.

In the case of `Cc1ccc(S(=O)(=O)/N=S(\C)C(C)C)cc1` (configuration not stated), the inhibition was 0.621%.

`O=C(CNC(=O)c1cccc(Cl)c1)NN=Cc1cccnc1`: the inhibition was 3.41%.

As to `COC(=O)c1ccc(C=NNC(=O)CNc2cccc(C)c2)cc1`, the inhibition is 1.65%.

As for `Oc1ccc(C=NNC2=NCCCCC2)c(O)c1`, the inhibition is -24.8%.

In the case of `COc1ccc(CCNC(=O)CSc2nc(C)nc3c2oc2ccccc23)cc1OC`, the inhibition was 1.13%.

Regarding `CC(C)N(C(=O)CSc1nc(COc2ccccc2)nc2ccccc12)C(C)C`, the inhibition is 2.03%.

As for `CCC(=NNC(=O)Nc1nonc1N)c1ccc(OC)c(OC)c1`, the inhibition is 2.18%.

With `CON=CCc1oc(=O)c(NC(=O)c2ccccc2)cc1C(=O)OC`, the inhibition is 1.47%.
